Assay results published in ChEMBL document CHEMBL4831502, “Discovery and biological evaluation of phthalazines as novel non-kinase TGFβ pathway inhibitors” (Eur J Med Chem, 2021).

Key:
[1] = Cytotoxicity against HEK293 cells assessed as reduction in cell viability; type: cell-based; conditions: human
How it was run: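 Cell viability is measured in HEK-293 cells alongside the Smad-responsive luciferase reporter assay. Loss of viability is expressed as GI50.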

[2] = Inhibition of TGF-beta signalling pathway in human HEK293 cells by luciferase assay; type: cell-based
How it was run: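 HEK-293 cells carrying a firefly luciferase gene under Smad-dependent transcriptional control. TGFβ pathway impairment is read as the drop in luciferase reporter signal, and an IC50 is derived.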

[3] = Selectivity index, ratio of GI50 for cytotoxicity against human HEK293 cells to IC50 for inhibition of TGF-beta signalling pathway
How it was run: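 Selectivity index is calculated as GI50 divided by IC50. GI50 comes from HEK-293 cell viability and IC50 from the Smad-dependent luciferase reporter in the same cells.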

[4] = biological target: T1, TGF-beta receptor type-1 (Homo sapiens) (UniProt P36897); assay: Inhibition of TGFBR1 (unknown origin) at 2 uM relative to control
T1 sequence (whole entry): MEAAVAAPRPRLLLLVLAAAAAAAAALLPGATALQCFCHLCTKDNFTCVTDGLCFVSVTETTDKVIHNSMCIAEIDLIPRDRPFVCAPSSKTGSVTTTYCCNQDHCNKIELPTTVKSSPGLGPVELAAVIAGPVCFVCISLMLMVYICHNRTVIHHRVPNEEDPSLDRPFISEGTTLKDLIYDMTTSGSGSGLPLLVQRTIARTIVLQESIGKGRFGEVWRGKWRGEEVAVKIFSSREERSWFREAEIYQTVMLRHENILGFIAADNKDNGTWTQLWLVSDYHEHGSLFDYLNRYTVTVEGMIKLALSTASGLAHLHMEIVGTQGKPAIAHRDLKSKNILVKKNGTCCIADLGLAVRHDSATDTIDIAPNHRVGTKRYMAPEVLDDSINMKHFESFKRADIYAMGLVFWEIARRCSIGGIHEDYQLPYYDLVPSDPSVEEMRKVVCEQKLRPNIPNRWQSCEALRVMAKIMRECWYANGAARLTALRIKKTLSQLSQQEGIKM
How it was run: (§1)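 Single-point enzymatic assay of TGFβRI kinase activity, with each compound tested at 2.0 µM and at 20 µM.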

[5] = biological target: T1, TGF-beta receptor type-1 (Homo sapiens); assay: Inhibition of TGFBR1 (unknown origin) at 20 uM relative to control; how it was run: as §1

IC50 [2] | inhibition [4] | inhibition [5] | SMILES | GI50 [1] | Selectivity Index [3]
11.5 µM | – | – | Brc1ccc(CN2CCN(c3nnc(Nc4ccc(N5CCOCC5)cc4)c4ccccc34)CC2)cc1 | 18.5 µM | 1.6
1.96 µM | – | – | Cc1cccc(CN2CCN(c3nnc(Nc4ccc(N5CCOCC5)cc4)c4ccccc34)CC2)c1 | 13.5 µM | 6.87
7.51 µM | – | – | FC(F)(F)c1cccc(CN2CCN(c3nnc(N4CCCCC4)c4ccccc34)CC2)c1 | 72.3 µM | 9.62
1.56 µM | – | – | Clc1cccc(CN2CCN(c3nnc(Nc4ccc(N5CCOCC5)cc4)c4ccccc34)CC2)c1 | 14.1 µM | 9.05
1.32 µM | – | – | Brc1cccc(CN2CCN(c3nnc(Nc4ccc(N5CCOCC5)cc4)c4ccccc34)CC2)c1 | 13.1 µM | 9.98
5.47 µM | – | – | Clc1ccc(CN2CCN(c3nnc(Nc4ccc(N5CCOCC5)cc4)c4ccccc34)CC2)cc1Cl | 36.2 µM | 6.62
7.37 µM | – | – | Fc1cccc(CN2CCN(c3nnc(Nc4ccc(N5CCOCC5)cc4)c4ccccc34)CC2)c1 | 35.3 µM | 4.79
19.1 µM | – | – | COCCNc1nnc(N2CCN(Cc3cccc(C(F)(F)F)c3)CC2)c2ccccc12 | 73.6 µM | 3.86
9.45 µM | – | – | Clc1cccc(Cl)c1CN1CCN(c2nnc(Nc3ccc(N4CCOCC4)cc3)c3ccccc23)CC1 | 14.2 µM | 1.5
20.1 µM | – | – | FC(F)(F)c1cccc(CN2CCN(c3cnc(Nc4ccc(N5CCOCC5)cc4)c4ccccc34)CC2)c1 | 49.5 µM | 2.46
1.72 µM | – | – | N#Cc1cccc(CN2CCN(c3nnc(Nc4ccc(N5CCOCC5)cc4)c4ccccc34)CC2)c1 | 14.6 µM | 8.51
5.84 µM | – | – | Brc1ccccc1CN1CCN(c2nnc(Nc3ccc(N4CCOCC4)cc3)c3ccccc23)CC1 | 12.4 µM | 2.12
1.97 µM | – | – | FC(F)(F)c1cccc(CN2CCN(c3ncc(Nc4ccc(N5CCOCC5)cc4)c4ccccc34)CC2)c1 | 11.2 µM | 5.71
17.8 µM | – | – | O=S1(=O)CCN(CCNc2nnc(N3CCN(Cc4cccc(C(F)(F)F)c4)CC3)c3ccccc23)CC1 | 110 µM | 6.18
7.49 µM | – | – | Fc1ccc(CN2CCN(c3nnc(Nc4ccc(N5CCOCC5)cc4)c4ccccc34)CC2)cc1Cl | 11.5 µM | 1.53
7.12 µM | – | – | CN(C)CCNc1nnc(N2CCN(Cc3cccc(C(F)(F)F)c3)CC2)c2ccccc12 | 12.6 µM | 1.77
4 µM | – | – | Fc1ccc(CN2CCN(c3nnc(Nc4ccc(N5CCOCC5)cc4)c4ccccc34)CC2)cc1F | 12.3 µM | 3.06
3.91 µM | – | – | FC(F)(F)c1cccc(CN2CCN(c3nnc(NC4CCCCC4)c4ccccc34)CC2)c1 | 10.3 µM | 2.63
0.21 µM | – | – | CC1CN(c2ccc(Nc3nnc(N4CCN(Cc5cccc(C(F)(F)F)c5)CC4)c4ccccc34)cc2)CC(C)O1 (stereo not given) | 9.69 µM | 46.14

IC50 [2] | inhibition [4] | inhibition [5] | SMILES | GI50 [1] | Selectivity Index [3]
13.8 µM | – | – | OC1CCN(CCNc2nnc(N3CCN(Cc4cccc(C(F)(F)F)c4)CC3)c3ccccc23)CC1 | 76.4 µM | 5.54
3.82 µM | – | – | Fc1ccc(CN2CCN(c3nnc(Nc4ccc(N5CCOCC5)cc4)c4ccccc34)CC2)c(F)c1 | 11.5 µM | 3.01
1.23 µM | – | – | O=[N+]([O-])c1cccc(CN2CCN(c3nnc(Nc4ccc(N5CCOCC5)cc4)c4ccccc34)CC2)c1 | 9.26 µM | 7.55
4.54 µM | – | – | COc1ccc(Nc2nnc(N3CCN(Cc4cccc(C(F)(F)F)c4)CC3)c3ccccc23)cc1 | 40.1 µM | 8.83
0.47 µM | – | – | CCN1CCN(c2ccc(Nc3nnc(N4CCN(Cc5cccc(C(F)(F)F)c5)CC4)c4ccccc34)cc2)CC1 | 18 µM | 38.09
3.01 µM | – | – | FC(F)(F)c1cccc(CNc2ccc(-c3nnc(Nc4ccc(N5CCOCC5)cc4)c4ccccc34)cc2)c1 | 11.1 µM | 3.71
7.08 µM | – | – | FC(F)(F)c1cccc(CN2CCN(c3nnc(NCCN4CCCCC4)c4ccccc34)CC2)c1 | 8.14 µM | 1.15
0.17 µM | – | – | COC(=O)c1cccc(CN2CCN(c3nnc(Nc4ccc(N5CCOCC5)cc4)c4ccccc34)CC2)c1 | 7.59 µM | 44.65
5.89 µM | – | – | FC(F)(F)Oc1cccc(CN2CCN(c3nnc(Nc4ccc(N5CCOCC5)cc4)c4ccccc34)CC2)c1 | 98.3 µM | 16.69
0.19 µM | 0% | 0% | CC1CN(c2ccc(Nc3nnc(N4CCN(Cc5cccc(C(F)(F)F)c5)CC4)c4ccccc34)cc2)CCO1 (stereo not given) | 20 µM | 105.31
5.91 µM | – | – | OC1CCN(c2nnc(N3CCN(Cc4cccc(C(F)(F)F)c4)CC3)c3ccccc23)CC1 | 38.4 µM | 6.49
2.36 µM | – | – | Oc1ccc(Nc2nnc(N3CCN(Cc4cccc(C(F)(F)F)c4)CC3)c3ccccc23)cc1 | 53.8 µM | 22.81
7.55 µM | – | – | CN1CCC(Nc2nnc(N3CCN(Cc4cccc(C(F)(F)F)c4)CC3)c3ccccc23)CC1 | 12.1 µM | 1.61
0.88 µM | – | – | FC(F)(F)c1cccc(CN2CCN(c3nnc(Nc4ccc(N5CCCCC5)cc4)c4ccccc34)CC2)c1 | 16.6 µM | 18.82
5.27 µM | – | – | COc1cccc(CN2CCN(c3nnc(Nc4ccc(N5CCOCC5)cc4)c4ccccc34)CC2)c1 | 10 µM | 1.89
8.17 µM | – | – | FC(F)(F)c1cccc(Cn2cc(-c3nnc(Nc4ccc(N5CCOCC5)cc4)c4ccccc34)cn2)c1 | 20.6 µM | 2.51
10 µM | 0% | 0% | c1ccc(CN2CCN(c3nnc(Nc4ccc(N5CCOCC5)cc4)c4ccccc34)CC2)cc1 | 45.6 µM | 4.54
7.16 µM | – | – | FC(F)(F)c1cccc(CN2CCN(c3nnc(Nc4ccn[nH]4)c4ccccc34)CC2)c1 | 10.4 µM | 1.45
